Experimental data pooled from the literature.
Protocols differ between the studies behind these lines.
CASP8: Caspase-8 (CASP8, Homo sapiens, UniProt Q14790)
GRK2: Beta-adrenergic receptor kinase 1 (GRK2, Homo sapiens, UniProt P25098)
ABHD6: Monoacylglycerol lipase ABHD6 (ABHD6, Homo sapiens, UniProt Q9BV23)

Compound	target	test	setting	inhibition
CCOC(=O)c1ccc(OC(=O)CCCCCNC(=N)N)cc1	CASP8	enzyme activity, inhibitor	10 µM	1%
CN(CCN1CCC(OC(=O)Nc2ccccc2-c2ccccc2)CC1)C(=O)c1ccc(CN2CCC(C(N)=O)CC2)cc1	D(4) dopamine receptor (DRD4, Homo sapiens, UniProt P21917)	ligand displacement, radioligand	1 µM	-4%
CCN(CC)CCCC[C@H](NC(=O)[C@H](CC(C)C)NC(=O)[C@H](C)NC(=O)[C@H](Cc1ccccc1)NC(=O)c1ccc(C(C)(C)C)cc1)C(=O)N[C@@H](CO)C(=O)OC	Neurotensin receptor type 1 (NTSR1, Homo sapiens, UniProt P30989)	ligand displacement, radioligand	10 µM	-10%
C#Cc1n[nH]c2c(-c3cn([C@@H](C)c4ccccn4)c(=O)[nH]c3=O)cc(F)cc12	Calcium/calmodulin-dependent protein kinase type 1 (CAMK1, Homo sapiens, UniProt Q14012)	enzyme activity, inhibitor	0.1 µM	5.7%
CN(C)C(=O)COC(=O)Cc1ccc(OC(=O)c2ccc(NC(=N)N)cc2)cc1	CASP8	enzyme activity, inhibitor	10 µM	0%
Cn1cc(-c2cc(F)cc(N3CCn4c(cc5c4CCCC5)C3=O)c2CO)cc(Nc2ccc(N3CCN(C4COC4)CC3)cn2)c1=O	GRK2	enzyme activity, inhibitor	0.1 µM	-1%
C[C@H](C(=O)N[C@H]1COc2ccccc2[C@@H]1S(C)(=O)=O)c1ccc(F)cc1	D(4) dopamine receptor (DRD4, Homo sapiens, UniProt P21917, del265-296)	cell-free assay	10 µM	10%
CN(C(=O)Oc1nsnc1N1CCCCC1)c1ccc(C#N)cc1	ABHD6	enzyme activity, inhibitor, fluorescence	1 µM, lysate	15%
O=C1N=C(N2CCCCN2)S/C1=C\c1ccc(F)cc1O	5-hydroxytryptamine receptor 5A (HTR5A, Homo sapiens, UniProt P47898)	ligand displacement, radioligand	10 µM	< 10%
Cn1cc(-c2cccc(N3CCc4c(sc5c4CC(C)(C)C5)C3=O)c2CO)cc(Nc2ccncn2)c1=O	GRK2	enzyme activity, inhibitor	1 µM	14%
C#Cc1n[nH]c2c(-c3cn([C@@H](C)c4ccccc4)c(=O)[nH]c3=O)cc(F)cc12	RAC-beta serine/threonine-protein kinase (AKT2, Homo sapiens, UniProt P31751)	enzyme activity, inhibitor	0.1 µM	4%
Cc1ccccc1N(C)C(=O)Oc1nsnc1N1CCCCC1	ABHD6	enzyme activity, inhibitor, fluorescence	1 µM, lysate	17%
N=C(N)c1ccc2cc(OC(=O)c3ccc(N=C(N)N)cc3)ccc2c1	CASP8	enzyme activity, inhibitor	10 µM	0%
COCc1c(-c2cc3cc(C)cc(OC)c3s2)c2c(N)ncnn2c1CN1CCNC(=O)C1	Mitogen-activated protein kinase kinase kinase 19 (MAP3K19, Homo sapiens, UniProt Q56UN5)	cell-free assay, competition with immobilised ligand	1 µM	89%
